This note sets out measurements from ChEMBL document CHEMBL1137020, “Role of the rapA gene in controlling antibiotic resistance of Escherichia coli biofilms” (2007).

Values after ≈ are worked out from the molar mass of the structure shown. Active and inactive are the calls of the source.

Experiment [1] deals with Escherichia coli. In words: Antimicrobial activity against Escherichia coli isolate AMG1 24 hrs biofilms after 24 hrs relative to control. It is filed as functional. In short, it runs like this: (§1)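 Microtiter plate biofilms grown 24 h, then exposed 24 h to a range of norfloxacin concentrations. Survival counted as CFU and expressed as percent of 10^8 CFU/ml for each strain.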

For experiment [2], the system named is Escherichia coli. In words: Antimicrobial activity against Escherichia coli isolate AMG1 24 hrs biofilms at 0.03 ug/ml to 0.12 ug/ml after 24 hrs by microtiter plate count method. It is filed as functional, organism-based. In short, it runs like this:
as §1

The subject of experiment [3] is Escherichia coli. The experiment is described as follows: Antimicrobial activity against tetracycline-resistant Escherichia coli U1 rapA mutant nylon membrane cultivated 24 hrs biofilms at 350 ug/ml after 1 hr. It is filed as functional. Put shortly: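 Nylon membranes (1×1 cm) in LB inoculated at OD600 0.1 and grown 24 h at 37°C. Medium replaced with LB ± penicillin G 350 μg/ml for 1 h. Membranes rinsed and vortexed 2 min in M9 salts, then diluted and plated in quadruplicate on LB agar for CFU.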

For experiment [4], the system named is Escherichia coli. The experiment is described as follows: Antimicrobial activity against tetracycline-resistant Escherichia coli U1 rapA mutant grown as biofilms after 24 hrs by spectrophotometric method. It is filed as functional. As to conditions: U1, 24 h. Put shortly: (§2)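 Wells with 100 and 200 μl LB inoculated to OD600 0.06 and grown 24 h at 37°C without shaking. Medium then replaced with LB containing penicillin G (0–250 μg/ml) for 24 h, and growth read by OD. MIC for planktonic cells and MICadh for biofilm taken as the concentration giving 50% growth reduction versus unexposed control. Biofilm contribution derived from the 100/200 μl OD relation.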

The subject of experiment [5] is Escherichia coli. In words: Antimicrobial activity against Escherichia coli AMG1 isolate 24 hrs flow cell-generated biofilms using BacLight staining by CSLM. It is filed as functional, organism-based. In short, it runs like this: (§3)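 Penicillin G 350 μg/ml was given in flowing medium for 1 h, with controls kept on antibiotic-free flow. LIVE/DEAD BacLight was stopped in place for 5 min and then rinsed. CSLM green/(red+green) integrated intensity, thresholded, gave percent survival versus untreated controls.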

Experiment [6] has as its system Escherichia coli. The experiment is described as follows: Antimicrobial activity against wild type Escherichia coli isolate AMG1 grown as planktonic cells after 24 hrs by spectrophotometric method. As to conditions: AMG1, 24 h. It is filed as functional. In short, it runs like this:
as §2

The test system of experiment [7] is Escherichia coli. The experiment is described as follows: Antimicrobial activity against tetracycline-resistant Escherichia coli U1 rapA mutant grown as planktonic cells after 24 hrs by spectrophotometric method. It is filed as functional. As to conditions: U1, 24 h. Put shortly:
as §2

Experiment [8] relates to Escherichia coli. In words: Antimicrobial activity against tetracycline-resistant Escherichia coli U1 rapA mutant 24 hrs biofilms assessed as viability at 350 ug/ml after 1 hr by microtiter plate count method. It is filed as functional. In short, it runs like this:
(§4)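 Biofilms grown 24 h in microtiter plate wells, then exposed to penicillin G at 350 μg/ml for 1 h. Viability by plate count (CFU) against untreated controls. At least three independent determinations, mean ±1 SD. Strain differences tested by Student's two-tailed t test.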

The subject of experiment [9] is Escherichia coli. In words: Antimicrobial activity against tetracycline-resistant Escherichia coli U1 rapA mutant flow cell-generated 24 hrs biofilms using BacLight staining by CSLM. It is filed as functional, organism-based. Put shortly: (§5)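 Biofilms grown 24 h in Plexiglas flow cells on M9-Casamino Acid medium under flow. Penicillin G 350 μg/ml in flowing medium for 1 h; controls kept on medium alone. LIVE/DEAD BacLight (Syto9/propidium iodide) injected, flow halted 5 min, then rinsed. CSLM images thresholded. Survival taken as green/(red+green) fluorescence relative to untreated controls.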

Experiment [10] concerns Escherichia coli. In words: Antimicrobial activity against wild type Escherichia coli isolate AMG1 grown as biofilms after 24 hrs by spectrophotometric method. It is filed as functional. As to conditions: AMG1, 24 h. Put shortly:
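Triplicate microtiter wells held 100 and 200 μl LB, inoculated at OD600 0.06 and grown 24 h at 37°C without shaking. Liquid was replaced with LB containing penicillin G at 0–250 μg/ml, and growth was read by plate reader 24 h later. The biofilm contribution came from an equation correlating the two volumes' OD. MICadh is the concentration giving 50% growth reduction versus unexposed control.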

Experiment [11] has as its system Escherichia coli. The experiment is described as follows: Antimicrobial activity against wild type Escherichia coli K-12 flow cell-generated 24 hrs biofilms at 350 ug/ml after 1 hr using BacLight staining by CSLM. It is filed as functional. Put shortly: as §3
Experiment [12] deals with Escherichia coli. The experiment is described as follows: Antimicrobial activity against kanamycin-resistant Escherichia coli K-12 M2 W3110 deltayhcQ mutant 24 hrs biolflim at 350 ug/ml after 1 hr using BacLight staining. It is filed as functional. In short, it runs like this: as §5
The subject of experiment [13] is Escherichia coli. In words: Antimicrobial activity against kanamycin-resistant Escherichia coli U6 deltayhcQ mutant 24 hrs biofilms at 350 ug/ml after 1 hr by microtiter plate count method. It is filed as functional. In short, it runs like this:
as §4

Experiment [14] relates to Escherichia coli. In words: Antimicrobial activity against kanamycin-resistant Escherichia coli K-12 M1 W3110 deltarapA mutant flow cell-generated 24 hrs biofilms at 350 ug/ml after 1 hr using BacLight staining by CSLM. It is filed as functional. In short, it runs like this: as §5
Experiment [15] has as its system Escherichia coli. The experiment is described as follows: Antimicrobial activity against Escherichia coli isolate AMG1 24 hrs biofilms at 350 ug/ml after 1 hr by microtiter plate count method. It is filed as functional. Put shortly: (§6)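 Biofilms were grown 24 h in microtiter plate wells and exposed to penicillin G at 350 μg/ml for 1 h. Viability was counted by CFU plating and compared with untreated control biofilms grown identically. Values are averages of at least three independent determinations ±1 standard deviation. Strain differences were tested by two-tailed Student's t test.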

In experiment [16] the test system is Escherichia coli. In words: Antimicrobial activity against kanamycin-resistant Escherichia coli K-12 M1 W3110 deltarapA mutant 24 hrs biolflim at 350 ug/ml after 1 hr by microtiter plate count method. It is filed as functional, organism-based. Put shortly: as §4
For experiment [17], the system named is Escherichia coli. In words: Antimicrobial activity against wild type Escherichia coli K-12 24 hrs biolflim at 350 ug/ml after 1 hr by microtiter plate count method. It is filed as functional, organism-based. In short, it runs like this: as §6

Regarding `O=C(N[C@H](CO)[C@H](O)c1ccc([N+](=O)[O-])cc1)C(Cl)Cl` [CHLORAMPHENICOL], in [1], the Activity amounted to 40%.
Consider `CCn1cc(C(=O)O)c(=O)c2cc(F)c(N3CCNCC3)cc21`, for which the outcome in experiment [2] was Active.
With `CC1(C)S[C@@H]2[C@H](NC(=O)Cc3ccccc3)C(=O)N2[C@H]1C(=O)O` [PENICILLIN G], the Activity in experiment [3] was found to be 30%; in experiment [8], 71%; in experiment [11] it was 22%; in experiment [12], 31%; in experiment [13], 55%; in experiment [14], 71%. Also, in experiment [15], the Activity is given as 35%. The MIC in experiment [4] is 125 µg/mL (≈ 374 µM); in experiment [6], 50 µg/mL (≈ 150 µM); in [7], 50 µg/mL (≈ 150 µM); in experiment [10] it was 250 µg/mL (≈ 748 µM). For the same compound, in experiment [5], the outcome was inactive. Further, the result in experiment [9], in experiment [16] and in [17] was Active.
GENTAMICIN: in [1], the Activity was found to be 40%.
